From PubChem BioAssay
XiGFP reactiv – X-chromosome reactivation activator. AID 743238. activation, % at 7.58 µM. 360,000 tested, 0.055% active. XiGFP mouse fibroblasts, % GFP-positive cells imaging, 3 d; cells co-treated with 5-aza-dC sensitizer; scaled so ellipticine positive control = 100%;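 active = mean normalized replicate activation at least 10% and every replicate at or above 10%; inconclusive = only one of the two criteria met; inactive = mean below 10% and not all replicates reach 10%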;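 note: 0% = median of on-plate neutral control wells and 100% = ellipticine 6 µM median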
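material = 68-5-11 XiGFP fibroblast line | medium = DMEM plus 5-aza-dC sensitizer | schedule = 3 days compound exposure | benchmarks = positive control ellipticine, 6 µM final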
PvdQ acylase – blocks Pseudomonas aeruginosa PvdQ acylase activity; purified PvdQ acylase, fluorescence plate reader; inhibition, % at 10 µM; 340,000 tested, 0.063% active; AID 488965; in the data active = inhibition above about 30%, passing the limit was not always enough; inconclusive = no clear call, values can overlap the other calls;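 note: 0% = vehicle neutral wells and 100% = reference inhibitor wells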
SR-BI DiI-HDL act – SR-BI HDL lipid transfer activation. CHO ldlA[mSR-BI] cells, DiI-HDL uptake fluorescence, 3 h; 100 = double the neutral-control signal. activation, % at 12.5 µM. 320,000 tested, 0.096% active. AID 504775;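 active = mean replicate activation of at least 60% and every replicate at or above 60%; inconclusive = mean or all-replicate condition met, but not both; inactive = mean below 60% and not all replicates reaching 60%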;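 note: 0% = median plate neutral-control signal and 100% = twice that signal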
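material = CHO ldlA[mSR-BI] cells | medium = Ham's F12 with 0.5% BSA, HEPES 25 mM, pH 7.4 | reagent = fluorescent DiI-HDL, 10 µg/mL final | compound dosing = single-point compound dose | incubation = 3 h, 37 °C | measured by = bottom-read fluorescence, 550/595 nm | measure = HDL uptake via cellular fluorescence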
Ecoli rRNA inh – inhibits bacterial ribosomal RNA function over humanized ribosomes; E. coli WT GFP vs humanized-ribosome RFP mutants, fluorescence, 24 h; hits give low values; DMSO median 0, no signal -100; GFP signal change (wild-type ribosome), % (concentration not given with the values); 350,000 tested, 1.6% active; AID 720706;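 active = significant combined selectivity score with lowered wild-type GFP, culture density cut under 30%, mutant RFP and density less affected; inactive = any of these conditions unmet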
dFosB activator – mouse delta FosB homodimer activation. P13346. purified delta FosB, TAMRA-CDK5 oligo fluorescence polarization; percent of positive-control signal above neutral wells. activation, % at 25 µM. 340,000 tested, 0.99% active. AID 493131;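 active = mean activation above about 17%, with every replicate also reaching it, limit read from the data, passing the limit was not always enough; inconclusive = only one of the two conditions met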
SR-BI HDL uptake – mouse SR-BI HDL lipid transfer inhibition. inhibition, % at 12.5 µM. 320,000 tested, 0.96% active. ldlA[mSR-BI] CHO cells, DiI-HDL uptake fluorescence, 3 h;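 active = mean replicate inhibition of at least 70% and a set share of replicates each scoring 70 or more; inconclusive = meets just one of the two criteria; inactive = fails both criteria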;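 note: 0% = median of neutral control wells and 100% = median of positive control wells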
Target sequence (Q61009 whole entry, looked up): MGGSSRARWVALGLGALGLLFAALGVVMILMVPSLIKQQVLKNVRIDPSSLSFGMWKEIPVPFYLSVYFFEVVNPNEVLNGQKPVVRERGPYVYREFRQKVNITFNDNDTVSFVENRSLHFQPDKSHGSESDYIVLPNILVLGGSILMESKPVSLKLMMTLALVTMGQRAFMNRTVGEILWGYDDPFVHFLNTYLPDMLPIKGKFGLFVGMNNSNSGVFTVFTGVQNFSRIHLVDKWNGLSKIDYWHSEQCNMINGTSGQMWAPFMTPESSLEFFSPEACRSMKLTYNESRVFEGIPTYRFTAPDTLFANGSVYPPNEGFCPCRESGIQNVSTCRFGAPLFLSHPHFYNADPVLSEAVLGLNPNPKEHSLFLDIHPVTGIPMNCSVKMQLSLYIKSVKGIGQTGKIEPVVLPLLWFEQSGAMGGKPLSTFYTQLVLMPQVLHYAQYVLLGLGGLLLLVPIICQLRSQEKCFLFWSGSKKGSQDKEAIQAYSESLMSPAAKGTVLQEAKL
AID977621 – growth inhibition of wild-type GFP E. coli, dose response, H69 mutant RFP, cherry-pick. shares compounds with Ecoli rRNA inh. 1,900 tested, under 10 active. AID 977621. activity change, negative = inhibition at 50 µM. E. coli wild-type GFP strain growth, fluorescence, 24 h;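 active = Wild-type ribosome reporter drop at least double the humanized mutant ribosome reporter drop, growth loss under a set limit; inconclusive = no clear call, values can overlap the other calls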;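 note: wild-type GFP and H69 mutant RFP strains grown together 50/50 in each well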
AID977628 – E. coli growth inhibition, wild-type GFP versus h24 humanized RFP strain, dose response, h24 mutant RFP vs wild-type GFP, cherry-pick; 1,900 tested, under 10 active; activity change, negative = inhibition at 50 µM; E. coli WT GFP strain growth, fluorescence, 24 h; shares compounds with Ecoli rRNA inh; AID 977628;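 active = compound lowering the normal-ribosome reporter at least twice as much as the humanized-ribosome reporter, growth loss under a set limit; inconclusive = no clear call, values can overlap the other calls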;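 note: wild-type GFP and h24 humanized RFP strains co-cultured 1 to 1 per well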
An asterisk follows results filed as active; ! = not confirmed by another sample. Rows were chosen to be rich in hits. Some 2.6% of all compounds tested hit in one or more screens of this group.

Screening CN1CCN(C(=O)C[C@H]2CC[C@H]3[C@@H](COC[C@@H](O)CN3C(=O)Nc3ccc(Cl)cc3)O2)CC1 returned XiGFP reactiv 0, Ecoli rRNA inh -19* and AID977628 inconclusive.
Screening O=C(CSc1ncnc2ccccc12)N1CCNC1=O returned XiGFP reactiv 0, PvdQ acylase 2, SR-BI DiI-HDL act -11, Ecoli rRNA inh 5, dFosB activator -6 and SR-BI HDL uptake 11.
Screening COc1ccc2cc(CO)c(Cl)nc2c1 returned XiGFP reactiv 0, PvdQ acylase -12, SR-BI DiI-HDL act -1, Ecoli rRNA inh -2, dFosB activator -1 and SR-BI HDL uptake 1.
`COc1ccccc1NC(=O)Cc1nnc(SCC(=O)NC2CCCCC2C)n1C` (stereo not given) gave XiGFP reactiv 0, PvdQ acylase -5, SR-BI DiI-HDL act 6, Ecoli rRNA inh 12, dFosB activator 2 and SR-BI HDL uptake -6.
COc1ccccc1C1CCN(C(=O)c2cccs2)CC1 was read as XiGFP reactiv 0, PvdQ acylase -5, SR-BI DiI-HDL act 13, Ecoli rRNA inh -25*, dFosB activator -2, SR-BI HDL uptake -13, AID977621 2.2 and AID977628 -11.
`CCN1CCN(CC(=O)Nc2ccc(Cl)c(Cl)c2)C(=O)C1=O` gave XiGFP reactiv 0, PvdQ acylase -9, SR-BI DiI-HDL act 17, Ecoli rRNA inh 2, dFosB activator -3 and SR-BI HDL uptake -17.
For CC(C)NC(=O)N(C)C[C@H]1OCCCC[C@@H](C)Oc2ccc(NC(=O)Nc3cccc4ccccc34)cc2C(=O)N([C@@H](C)CO)C[C@H]1C the results were XiGFP reactiv 0, Ecoli rRNA inh -31* and AID977628 inconclusive.
For Cc1ccsc1C(=O)C1CCCN(Cc2cc(F)ccc2-n2cccn2)C1 (stereo not given) the results were XiGFP reactiv 0, PvdQ acylase 10, SR-BI DiI-HDL act -4, Ecoli rRNA inh -33*, dFosB activator -7, SR-BI HDL uptake 4, AID977621 -13 and AID977628 -14.
`CCN(CC(=O)Nc1c(F)cccc1F)C(=O)CSc1ccc(F)cc1` gave XiGFP reactiv 0, PvdQ acylase -11, SR-BI DiI-HDL act 8, Ecoli rRNA inh 7, dFosB activator 4 and SR-BI HDL uptake -8.
`Cc1ccc(S(=O)(=O)N(C)C[C@@H]2Oc3c(NC(=O)C4CCCCC4)cccc3C(=O)N([C@@H](C)CO)C[C@@H]2C)cc1` gave XiGFP reactiv 0 and Ecoli rRNA inh -9.
`COc1cccc(C(=O)N2C[C@@H]3[C@H](c4ccccc42)[C@H](CO)N3Cc2ccccc2Cl)c1` gave XiGFP reactiv 0, Ecoli rRNA inh -33* and AID977628 inconclusive.
Screening C[C@@H]1CN([C@H](C)CO)C(=O)c2c(c3ccccc3n2C)-c2ccccc2CO[C@@H]1CN(C)C(=O)CCN(C)C returned XiGFP reactiv -1, Ecoli rRNA inh -19*! and AID977628 -3.8.
CC(C)CN(C(=O)c1ccco1)c1nc2ccccc2s1 was read as XiGFP reactiv 0, PvdQ acylase -5, SR-BI DiI-HDL act -8, Ecoli rRNA inh -19*, dFosB activator -14, SR-BI HDL uptake 8 and AID977628 inconclusive.
C[C@H]1CCCCO[C@@H](CN(C)C)[C@@H](C)CN([C@@H](C)CO)C(=O)c2cc(NC(=O)Nc3cccc4ccccc34)ccc2O1 was read as XiGFP reactiv -1, Ecoli rRNA inh 2, AID977621 0.71 and AID977628 inconclusive.
For COc1ccc(Cc2noc(CN(C)CCc3ccccc3)n2)cc1OC the results were XiGFP reactiv 0, PvdQ acylase -10, Ecoli rRNA inh -6 and dFosB activator 3.
Screening c1ccc(-c2sc3ccccc3c2-c2ccc(OCCN3CCCCC3)cc2)cc1 returned XiGFP reactiv 0, PvdQ acylase -9, SR-BI DiI-HDL act 15, Ecoli rRNA inh -17*, dFosB activator 5, SR-BI HDL uptake -15, AID977621 2.7 and AID977628 13.
Screening CC(Oc1ccc(C(=O)c2ccccc2)cc1)C(=O)Nc1ccc(S(N)(=O)=O)cc1 (stereo not given) returned XiGFP reactiv 0, PvdQ acylase -13, SR-BI DiI-HDL act 11, dFosB activator -10 and SR-BI HDL uptake -11.
CCCn1c(SCCN2CCOCC2)nc2c1c(=O)n(C)c(=O)n2C was read as XiGFP reactiv 0, PvdQ acylase -9, SR-BI DiI-HDL act 16, Ecoli rRNA inh -5, dFosB activator -2 and SR-BI HDL uptake -16.
COc1ccc(C#Cc2ccc([C@@H]3[C@H](CO)N4CCCCN(C(=O)Nc5cccc(F)c5)C[C@@H]34)cc2)cc1 was read as XiGFP reactiv 0, Ecoli rRNA inh -49* and AID977628 inconclusive.
For COc1ccccc1-c1c(C(F)(F)F)oc2cc(OC(=O)c3ccccc3[N+](=O)[O-])ccc2c1=O the results were PvdQ acylase -1, SR-BI DiI-HDL act -30, dFosB activator -4 and SR-BI HDL uptake 30.
Screening CCOc1ccc2nc(NC(=O)CSc3nc(SC)ns3)sc2c1 returned PvdQ acylase 4, SR-BI DiI-HDL act -45, Ecoli rRNA inh -24*, dFosB activator -3, SR-BI HDL uptake 45 and AID977621 -8.9.
`COc1cc(/C=N/NC(=O)c2ccc3c(c2)OCO3)ccc1O` gave XiGFP reactiv 0, PvdQ acylase -9, SR-BI DiI-HDL act -5, Ecoli rRNA inh 9, dFosB activator -5 and SR-BI HDL uptake 5.
CCc1ccc(C(=O)Nc2cccnc2Oc2ccc(Cl)cc2)cc1 was read as XiGFP reactiv 0, PvdQ acylase -19, SR-BI DiI-HDL act -26, Ecoli rRNA inh -21*, dFosB activator -13, SR-BI HDL uptake 26 and AID977621 -8.2.
O=C(O)CSc1nc2ccccc2n1C1CCCCC1 was read as XiGFP reactiv 0, PvdQ acylase 8, SR-BI DiI-HDL act 38, Ecoli rRNA inh -22*, dFosB activator -1, SR-BI HDL uptake -38 and AID977621 -9.2.
